# Only some compounds are listed: those with a hit (about 1.9% of all), similar ones and a draw of the others.
# LEDGF integ inh: blockers of LEDGF/p75-dependent integrase strand transfer – biochemical, TR-FRET, high throughput, primary screen; HIV-1 integrase (with human LEDGF/p75); TR-FRET IN-LEDGF/p75 DNA integration, Eu/Cy5; inhibition, % at 3.7 µM; actives 0.64% (n = 370,000); AID 743269, 2014;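 active means inhibition above the screen-wide mean plus 3 SD, cut at about 13% in these data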;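 further: signal is the Cy5 over europium emission ratio at 671 and 618 nm; 0% = plate median of compound wells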
# MBD2 inh: inhibitors of MBD2 binding to methylated DNA, primary screen, biochemical, TR-FRET, DNA-binding domain, human. Methyl-CpG-binding domain protein 2 (Homo sapiens), Q9UBB5. MBD2 binding to methylated oligonucleotide. inhibition, % at 4.4 µM. actives 0.31% (n = 370,000). AID 686964, 2013; in the data active means inhibition above about 13%
# Casp6 inh: human caspase-6 inhibitors, primary screen, biochemical, VEID-R110 fluorescence, single point, set 2. P55212. purified caspase-6, Z-VEID-R110 cleavage fluorescence. inhibition, % at 12.5 µM. actives 0.53% (n = 350,000);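 active means mean inhibition across replicates at least about 35%, with every replicate also reaching that limit, limit read from the data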;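 further: 0% = median of neutral control wells and 100% = no fluorescence left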
# UHRF1 binding: UHRF1 methylated DNA binding inhibitors, primary screen, counter-screen for MBD2 inhibitor project, biochemical, TR-FRET, human UHRF1, single concentration; E3 ubiquitin-protein ligase UHRF1 (Homo sapiens), Q96T88; UHRF1 binding to methylated oligo; inhibition, % at 4.4 µM; actives 0.75% (n = 370,000); in the data active means inhibition above about 21%;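 further: UHRF1 SRA domain binding a hemimethylated CpG hairpin DNA probe; 0% = median of test compound wells and 100% = reference inhibitor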
# NSD2 inh: NSD2 histone methyltransferase inhibitors, primary screen, biochemical, AlphaScreen, single concentration, set 2. NSD2 peptide methylation, 120 min. inhibition, % at 12.5 µM. actives 0.54% (n = 310,000); in the data active means inhibition above about 50%
# Target sequence (O96028 whole entry, looked up): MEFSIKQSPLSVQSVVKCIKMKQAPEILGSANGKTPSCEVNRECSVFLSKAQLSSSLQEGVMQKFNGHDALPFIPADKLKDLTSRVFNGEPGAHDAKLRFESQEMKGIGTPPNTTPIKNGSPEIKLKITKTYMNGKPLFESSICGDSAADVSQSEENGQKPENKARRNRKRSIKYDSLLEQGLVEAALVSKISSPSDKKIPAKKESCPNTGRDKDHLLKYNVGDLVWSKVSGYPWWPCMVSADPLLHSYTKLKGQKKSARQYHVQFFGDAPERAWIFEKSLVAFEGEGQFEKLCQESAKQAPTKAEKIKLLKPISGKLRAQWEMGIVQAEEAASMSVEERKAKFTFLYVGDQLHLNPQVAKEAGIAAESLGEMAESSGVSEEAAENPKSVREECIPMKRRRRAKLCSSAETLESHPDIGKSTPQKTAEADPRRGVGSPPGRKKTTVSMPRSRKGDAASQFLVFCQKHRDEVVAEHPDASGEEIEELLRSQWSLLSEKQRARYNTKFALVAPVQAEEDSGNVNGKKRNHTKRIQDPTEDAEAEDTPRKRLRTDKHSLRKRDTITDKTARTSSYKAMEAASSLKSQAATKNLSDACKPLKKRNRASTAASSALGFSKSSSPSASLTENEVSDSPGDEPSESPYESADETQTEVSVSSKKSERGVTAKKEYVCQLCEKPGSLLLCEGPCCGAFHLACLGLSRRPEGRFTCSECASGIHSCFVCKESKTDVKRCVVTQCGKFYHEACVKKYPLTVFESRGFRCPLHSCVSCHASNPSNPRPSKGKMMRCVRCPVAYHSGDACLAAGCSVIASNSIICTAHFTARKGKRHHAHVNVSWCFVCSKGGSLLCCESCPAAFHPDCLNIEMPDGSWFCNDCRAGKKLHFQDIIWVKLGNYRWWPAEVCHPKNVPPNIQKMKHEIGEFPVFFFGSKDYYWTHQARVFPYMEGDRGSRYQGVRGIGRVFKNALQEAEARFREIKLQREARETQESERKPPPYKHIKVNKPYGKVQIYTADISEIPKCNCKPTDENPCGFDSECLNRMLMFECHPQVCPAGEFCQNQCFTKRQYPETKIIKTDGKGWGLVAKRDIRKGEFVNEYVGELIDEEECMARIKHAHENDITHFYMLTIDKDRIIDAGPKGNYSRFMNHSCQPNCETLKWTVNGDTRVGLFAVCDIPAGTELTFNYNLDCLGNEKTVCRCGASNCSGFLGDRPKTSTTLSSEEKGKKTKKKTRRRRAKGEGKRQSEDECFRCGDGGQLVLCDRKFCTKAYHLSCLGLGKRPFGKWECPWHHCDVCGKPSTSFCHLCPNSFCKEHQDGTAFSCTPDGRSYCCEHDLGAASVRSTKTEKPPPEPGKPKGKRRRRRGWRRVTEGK
# TDP2 inh: human TDP2 enzyme inhibitors, primary screen, biochemical, epi absorbance, recombinant enzyme | AID 720702, 2013 | inhibition, % at 12.8 µM | T5PNP hydrolysis, p-nitrophenol absorbance 415 nm | actives 0.34% (n = 370,000);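 active means inhibition above the mean of all tested compounds plus 3 SD, set per campaign, cut at about 25% in these data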;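 further: 0% = DMSO with enzyme and 100% = buffer with substrate but no TDP2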
#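 Incubation: 2 h at 37 °C; Test system: recombinant human TDP2; Quantity: enzyme 120 nM; Read-out basis: percent inhibition; Medium: 50 mM Tris-HCl pH 7.5 with Mg2+, KCl, DTT, BSA; Repeats: single replicate; Compound: 12.8 µM single point, 1% DMSO; Signal: epi absorbance; Reagent: 5 mM T5PNP chromogenic substrate; Benchmarks: no-enzyme high, DMSO-plus-enzyme low.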
# * = called active by the depositor; nt = not tested or not shown.
SMILES,LEDGF integ inh,MBD2 inh,Casp6 inh,UHRF1 binding,NSD2 inh,TDP2 inh
CCC(=O)N(C)C[C@H]1[C@@H](c2ccc(-c3cccnc3)cc2)[C@@H](CO)N1C(C)=O,nt,nt,-4.2,nt,nt,nt
CCCNC(=O)[C@@H]1[C@@H](CO)[C@@H]2Cn3c(cccc3=O)[C@@H]2N1CCC(F)(F)F,nt,nt,0.8,nt,nt,nt
O=C(Nc1cccc(F)c1)N1CC(=O)N2[C@H](C1)[C@@H](c1ccc(-c3cccc(F)c3)cc1)[C@@H]2CO,nt,nt,3.5,nt,nt,nt
COc1ccccc1N1CCN(C(=O)C2CCCN(S(=O)(=O)c3ccc4c(c3)oc(=O)n4C)C2)CC1 (stereo not drawn),-3.4,7.2,1.6,24.4*,3.7,-3.0
C[C@H]1CN([C@@H](C)CO)C(=O)CCCn2cc(nn2)CO[C@H]1CN(C)C(=O)Nc1ccccc1F,nt,nt,0.1,nt,nt,nt
O=C(NC(=S)NNS(=O)(=O)c1ccccc1)c1ccccc1[N+](=O)[O-],-7.4,0.9,51.9*,-6.2,-5.1,5.5
O=C(O)C1CCCCC1C(=O)Nc1nc(-c2ccc(Cl)s2)cs1 (stereo not drawn),8.5,0.1,46.1*,1.5,11.4,-3.9
C[C@@H]1CCCCO[C@@H](CN(C)C(=O)c2ccncc2)[C@@H](C)CN([C@H](C)CO)C(=O)c2cc(NS(=O)(=O)c3ccccc3)ccc2O1,nt,nt,0.6,nt,nt,nt
COc1ccc(NC(=O)c2sc(NC(=O)COc3ccccc3)nc2C)cc1,1.0,-5.0,nt,-1.6,-2.8,-0.4
C[C@H]1CN([C@@H](C)CO)C(=O)c2cccc(NC(=O)C3CCCCC3)c2O[C@@H]1CN(C)Cc1ccncc1,nt,nt,-1.4,nt,nt,nt
Cc1cc(=O)[nH]c(SCC(=O)c2ccc(O)c(O)c2)n1,10.4,-6.8,36.3*,2.0,24.5,-14.8
COc1cc(/C=N/N2CCN(C3c4ccccc4-c4ccccc43)CC2)cc(OC)c1O,-1.3,0.3,nt,2.5,-0.1,-4.0
COc1ccc(-c2nc3ccccc3nc2-c2ccc(OC)c(OC)c2)cc1OC,0.1,0.2,5.1,-1.1,nt,19.4
COc1ccc(NC(=O)N(C)C[C@H]2OCCCC[C@@H](C)Oc3ccc(N(C)C)cc3C(=O)N([C@@H](C)CO)C[C@@H]2C)cc1,nt,nt,52.1*,nt,nt,nt
Oc1c(CN2CCCCC2)ccc2cccnc12,-7.2,-1.3,69.3*,-5.9,nt,7.0
COC(=O)c1ccc2nc(-c3ccco3)c(Cc3cccc(Cl)c3)n2c1,6.0,8.0,11.3,21.9*,nt,13.2
CCOC(=O)c1cc2c(ccn2C)n1Cc1ccccc1Cl,-0.3,-2.9,3.5,1.6,3.1,-0.6
CCOC(=O)C1CCN(C(=O)CSc2nccc(C)n2)CC1,-3.8,-4.2,4.4,64.5*,0.9,-4.3
CC(C)(C)OC(=O)C[C@H]1C/C=C\C[C@H](CC(=O)NCCO)C(=O)NCCOC1=O,0.3,2.2,4.7,-1.1,nt,-8.3
CCCCn1nc(NC(=O)CC)c2cc3cc(OC)ccc3nc21,-2.0,10.9,-1.0,22.3*,-3.8,-17.6
O=C(CSc1nc2ccccc2c(=O)[nH]1)c1ccc(O)c(O)c1,10.2,2.6,70.4*,1.2,nt,-8.7
O=S(=O)(c1ccccc1)N1CCN(C2CCCCCCC2)CC1,-1.0,-4.2,nt,15.2,nt,0.4
CCOc1cc(-n2cnnn2)c(OCC)cc1NC(=O)c1cnccn1,0.7,5.7,nt,1.6,3.1,-16.9
